Assay results from the array DNA melting data of Ke et al. (doi:10.1101/2024.01.08.574731).

Columns and labels:
[1] = folding enthalpy; higher = less favourable; fluorescence melt of hairpins on a sequencing array, two-state fit; details: sodium 0.088 M
Summary of the method: (§1)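 On a sequenced MiSeq flow cell, library hairpins with annealed Cy3 and quencher oligos were imaged for Cy3 fluorescence in 2.5 °C steps up to 60 °C, in 50 mM Na-HEPES pH 8.0, 25 mM NaCl. Normalisation used pre-quench Cy3 and control constructs. Bootstrapped two-state fits gave melting temperature and folding enthalpy, combined by inverse variance across four replicates and with fitted temperatures raised by 9.35 °C to match UV melts.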

[2] = melting temperature; fluorescence melt of hairpins on a sequencing array, two-state fit, raised by 9.35 °C to match UV melts; details: sodium 0.088 M
Summary of the method: as §1

Row | Sequence | folding enthalpy [1] [kcal/mol] | Tm [2] [°C]
1 | GACTCCGAAAGGAAAGTC ((((((....)))..))) | -24.8 | 44.4
2 | GACTCCGAAAGGAAGGTC ((((((....)))..))) | -22.1 | 38.3
3 | GACTCCGAAAGGAGTGTC ((((((....)))..))) | -12.3 | 58.4
4 | GACTCCGAAAGGATGTC ((((((....))).))) | -30.7 | 51
5 | GACTCCGGAAACGAAGTC ((((.((....)).)))) | -29.4 | 37.1
6 | GACTCGAAAGAGTC (((((....))))) | -32.1 | 61.2
7 | GACTCGACGAAAGTCGTC (((..(((....)))))) | -8.01 | 31.4
8 | GACTCTCCGAAAGGAGTC (((..(((....)))))) | -9.54 | 35.3
9 | GACTCTGCGAAAGCAGTC (((..(((....)))))) | -7.87 | 32.2
10 | GACTGACGAAAGTCCGTC (((.(((....))).))) | -29.4 | 49.2
11 | GACTGAGAAATCAGTC ((((((....)))))) | -33 | 53.1
12 | GACTGAGGAAACTCGGTC (((.(((....))).))) | -41.1 | 50.4
13 | GACTGCGAAAGCATGTC ((((((....))).))) | -23.1 | 54.5
14 | GACTGCGGAAACGTAGTC ((((.((....)).)))) | -39.6 | 52.6
15 | GACTGGCGAAAGCCGTC (((.(((....)))))) | -11.5 | 67
16 | GACTGGGGAAACCCAATC ((.((((....)))).)) | -14.6 | 31.7
17 | GACTGGGGAAACCCAGTC (((((((....))))))) | -40.3 | 66.6
18 | GACTGGGGAAACCTGGTC (((..((....))..))) | -34.9 | 38.9
19 | GACTGTGGAAACACAATC ((.((((....)))).)) | -15.5 | 31.6
20 | GACTGTGGAAACATGGTC (((..((....))..))) | -28.7 | 37.9
21 | GACTTCGGAAACGAAGCC (.(((((....))))).) | -15 | 45.6
22 | GACTTGGGAAACTAAGTC (((((.(....).))))) | -28.2 | 42.5
23 | GACTTTGCGAAAGCAGTC (((..(((....)))))) | -14.4 | 32.8

Row | Sequence | folding enthalpy [1] [kcal/mol] | Tm [2] [°C]
24 | GAGAAACGAAAGTTACTC (((.(((....))).))) | -28.9 | 41.7
25 | GAGAACCGAAAGGTACTC (((.(((....))).))) | -34.9 | 50.7
26 | GAGAACGAAAGTTTTCTC ((((((....)))..))) | -30.2 | 38.4
27 | GAGAACGGAAACGCTCTC ((((.((....)).)))) | -28.6 | 43.2
28 | GAGAACGGAAACGTTCTC (((((((....))))))) | -41.8 | 64.7
29 | GAGAAGCGAAAGCTCTC (((.(((....)))))) | -20.1 | 50.2
30 | GAGAAGCGAAAGCTGCTC (((.(((....))).))) | -27.4 | 58.1
31 | GAGAAGGGAAACCTTCTC (((((((....))))))) | -50.6 | 55.5
32 | GAGAATGAAAATTCTC ((((((....)))))) | -31.8 | 46
33 | GAGACAGGAAACTGCCTC (((.(((....))).))) | -39.7 | 42.3
34 | GAGACAGGAAACTGTCCC (.(((((....))))).) | -13 | 39.4
35 | GAGACAGGAAACTGTCTC (((((((....))))))) | -49.7 | 60.1
36 | GAGACCACGAAAGTGCTC (((..(((....)))))) | -9.82 | 27.7
37 | GAGACCCGAAAGGGCTC (((.(((....)))))) | -26.8 | 55.4
38 | GAGACCGAAAGGTAACTC ((((((....)))..))) | -12.3 | 39.7
39 | GAGACCGAAAGGTACCTC ((((((....)))..))) | -11.9 | 30.7
40 | GAGACCGAAAGGTATCTC ((((((....)))..))) | -24 | 53
41 | GAGACCGAAAGGTGCTC ((((((....))).))) | -21.4 | 46.9
42 | GAGACCGAAAGGTTCCTC ((((((....)))..))) | -12.4 | 32
43 | GAGACCGAAAGGTTGCTC ((((((....)))..))) | -14.1 | 36.2
44 | GAGACCGAAAGGTTTCTC ((((((....)))..))) | -22.5 | 50.6
45 | GAGACCGGAAACGATCTC ((((.((....)).)))) | -31.9 | 42
46 | GAGACGCCGAAAGGCCTC (((..(((....)))))) | -8.48 | 30.6

Row | Sequence | folding enthalpy [1] [kcal/mol] | Tm [2] [°C]
47 | GAGACGGCGAAAGCCCTC (((..(((....)))))) | -6.29 | 34.5
48 | GAGACTGGAAACGGTCTC (((((.(....).))))) | -46 | 49.9
49 | GAGAGACGAAAGTCCTC (((.(((....)))))) | -17.9 | 46.9
50 | GAGAGAGGAAACTCCCTC (((.(((....))).))) | -22.1 | 28.6
51 | GAGAGCCGAAAGGCGCTC (((.(((....))).))) | -22.9 | 67.8
52 | GAGAGCGAAAGCTAGCTC ((((((....)))..))) | -13.8 | 36.6
53 | GAGAGCGAAAGCTATCTC ((((((....)))..))) | -22.4 | 51.2
54 | GAGAGCGAAAGCTGTCTC ((((((....)))..))) | -20.3 | 51.1
55 | GAGAGCGAAAGCTTTCTC ((((((....)))..))) | -21.4 | 46.6
56 | GAGAGGAAACTCTC (((((....))))) | -23.4 | 44.6
57 | GAGAGGGGAAACCCTTTC ((.((((....)))).)) | -16.8 | 36.4
58 | GAGAGTGGAAACACTTTC ((.((((....)))).)) | -19.4 | 37.6
59 | GAGATAGGAAACCATCTC (((((.(....).))))) | -23.5 | 34.1
60 | GAGATCCGAAAGGAACTC (((.(((....))).))) | -32.2 | 50.2
61 | GAGATCGGAAACGATTTC ((.((((....)))).)) | -26.8 | 42.3
62 | GAGATCGGAAACGGTCTC ((((.((....)).)))) | -44.5 | 51.3
63 | GAGATGGGAAACCATCCC (.(((((....))))).) | -13.1 | 38.7
64 | GAGATTGGAAACAATCCC (.(((((....))))).) | -19.6 | 34
65 | GAGATTGGAAACAATCTC (((((((....))))))) | -42.2 | 56.4
66 | GAGCAAGGAAACCTGCTC (((((.(....).))))) | -27.6 | 48.5
67 | GAGCACGAAAGTGAACTC ((((((....)))..))) | -20.2 | 42.9
68 | GAGCACGAAAGTGATCTC ((((((....)))..))) | -23.7 | 57.1
69 | GAGCACGGAAACGTGCCC (.(((((....))))).) | -6.99 | 53.6

Row | Sequence | folding enthalpy [1] [kcal/mol] | Tm [2] [°C]
70 | GAGCAGGGAAACCTGCCC (.(((((....))))).) | -12.8 | 42.1
71 | GAGCATGGAAACATACTC (((.(((....))).))) | -26.1 | 35.6
72 | GAGCCACGAAAGTGCCTC (((.(((....))).))) | -16.9 | 42.1
73 | GAGCCAGGAAACTAGCTC ((((.((....)).)))) | -26.2 | 37.4
74 | GAGCCCACGAAAGTGCTC (((..(((....)))))) | -16 | 35.8
75 | GAGCCCCGAAAGGGTCTC (((.(((....))).))) | -32.9 | 57.1
76 | GAGCCCGAAAGGGATCTC ((((((....)))..))) | -24.6 | 69
77 | GAGCCCGAAAGGGCACTC ((((((....)))..))) | -11 | 62.2
78 | GAGCCCGAAAGGGTACTC ((((((....)))..))) | -13.1 | 43.1
79 | GAGCCCGAAAGGGTCCTC ((((((....)))..))) | -13.2 | 42.5
80 | GAGCCCGAAAGGGTCTC ((((((....))).))) | -23.8 | 59
81 | GAGCCCGGAAACGAGCTC ((((.((....)).)))) | -35.8 | 50.2
82 | GAGCCGGGAAACTGGCTC (((((.(....).))))) | -36.2 | 63.3
83 | GAGCCTCCGAAAGGACTC (((..(((....)))))) | -11.8 | 31.9
84 | GAGCGAGGAAACTCGCCC (.(((((....))))).) | -7.21 | 53.6
85 | GAGCGAGGAAACTCGTTC ((.((((....)))).)) | -27 | 48.8
86 | GAGCGAGGAAACTTGCTC ((((.((....)).)))) | -25.1 | 52.2
87 | GAGCGCACGAAAGTGCTC (((..(((....)))))) | -8.27 | 38.1
88 | GAGCGCCGAAAGGCCCTC (((.(((....))).))) | -15.4 | 47.6
89 | GAGCGCGAAAGCGACTC ((((((....))).))) | -16.9 | 60.3
90 | GAGCGCGAAAGCGGGCTC ((((((....)))..))) | -16.2 | 67.9
91 | GAGCGCGAAAGCGTGCTC ((((((....)))..))) | -17.1 | 56.4
